We go through seven molecules from PubChem BioAssay AID588703 (Broad Institute, 2011).

SMILES strings stand for the structures. Calls of active or inactive are those of the source. The rule behind the calls is not given here.

Experiment [1] deals with HMLE_shTWIST viability, CellTiter-Glo luminescence, 72 h. Description: cytotoxicity toward TWIST-knockdown HMLE CSC-like cells – cell-based, CellTiter-Glo luminescence, dry powder, dose response (AID 588703). An outline of the steps: (§1)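 Material – HMLE_shTWIST EMT-induced stable cell line · Input – 1000 cells per well · Times – 72 h compound exposure, dosing 24 h post-seeding · Medium – serum-free screening medium · Benchmarks – DMSO-only wells · Signal – CellTiter-Glo luminescence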

Experiment in experiment [2]: as above
As to conditions: HMLE_shTWIST viability, CellTiter-Glo luminescence, 72 h. Put shortly:
as §1

Usually AC50 stands for the midpoint of the concentration-response curve, whichever way the signal moves. Consider `O=C(COc1c(Cl)cc(Cl)cc1Cl)N/N=C/c1ccc[nH]1`, for which, in experiment [1], the AC50 was 110 nM.
Still for that read-out and setting: the figure for `O=C(COc1ccc(Cl)cc1Cl)N/N=C/c1ccc[nH]1` is 2210 nM.
On to `O=C(COc1ccc(Cl)cc1Cl)N/N=C/c1cnc[nH]1`, for which the outcome in experiment [2] was inactive.
Regarding `Cc1cc(Cl)ccc1OCC(=O)N/N=C/c1ccc[nH]1`, the AC50 in experiment [1] was 1600 nM.
Same read-out and setting: then `O=C(COc1cc(Cl)ccc1Cl)N/N=C/c1ccc[nH]1`, with 920 nM; and `O=C(N/N=C/c1ccc[nH]1)c1cc2ccccc2o1`, with 180 nM.
In the case of `CC(C)(C)c1ccc2c(c1)OC(C(=O)N/N=C/c1ccc[nH]1)CO2` (configuration not stated), the AC50 in experiment [1] is 2890 nM.
